# Data from paper PMC10975593 (ACS Omega, 2024).
# Read-outs that look alike come from different tables or passages of the source.
# How the values were obtained:
# HS 578T = test: NCI 60-cell line screen; assay type: cell-based, human; conditions: for TGI: HS 578T, breast cancer; for GI50 / IC50 / CC50: Homo sapiens, Hs-578T; for CC50: read-out: LC50
# NCI-H23 = test: NCI 60-cell line screen; assay type: cell-based, human; conditions: for GI50 / IC50 / CC50: Homo sapiens; for GI50 / IC50: NCI-H23; for CC50: NCI-H23, read-out: LC50; for TGI: NCI-H23, non-small cell lung cancer
# SK-MEL-2 = test: NCI 60-cell line screen; assay type: cell-based, human; conditions: for GI50 / IC50 / CC50: Homo sapiens; for GI50 / IC50: SK-MEL-2; for CC50: SK-MEL-2, read-out: LC50; for TGI: SK-MEL-2, melanoma
# How it was run: (§1)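 Test compounds were submitted to the National Cancer Institute and run under NCI's standard 60-cell-line protocols. Read-outs were taken from percent-growth versus log-concentration curves.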
# DU-145 = test: NCI 60-cell line screen; assay type: cell-based, human; conditions: for TGI: DU-145, prostate cancer; for GI50 / IC50 / CC50: Homo sapiens; for GI50 / IC50: DU-145; for CC50: DU-145, read-out: LC50
# MDA-MB-468 = test: NCI 60-cell line screen; assay type: cell-based, human; conditions: for GI50 / IC50 / CC50: Homo sapiens; for GI50 / IC50: MDA-MB-468; for CC50: MDA-MB-468, read-out: LC50; for TGI: MDA-MB-468, breast cancer
# PDK1 Direct = target: T1, PDK1 Direct (Homo sapiens, UniProt O15530); test: Kinase selectivity for OMS14; assay type: biochemical
# T1 sequence (O15530 1-556): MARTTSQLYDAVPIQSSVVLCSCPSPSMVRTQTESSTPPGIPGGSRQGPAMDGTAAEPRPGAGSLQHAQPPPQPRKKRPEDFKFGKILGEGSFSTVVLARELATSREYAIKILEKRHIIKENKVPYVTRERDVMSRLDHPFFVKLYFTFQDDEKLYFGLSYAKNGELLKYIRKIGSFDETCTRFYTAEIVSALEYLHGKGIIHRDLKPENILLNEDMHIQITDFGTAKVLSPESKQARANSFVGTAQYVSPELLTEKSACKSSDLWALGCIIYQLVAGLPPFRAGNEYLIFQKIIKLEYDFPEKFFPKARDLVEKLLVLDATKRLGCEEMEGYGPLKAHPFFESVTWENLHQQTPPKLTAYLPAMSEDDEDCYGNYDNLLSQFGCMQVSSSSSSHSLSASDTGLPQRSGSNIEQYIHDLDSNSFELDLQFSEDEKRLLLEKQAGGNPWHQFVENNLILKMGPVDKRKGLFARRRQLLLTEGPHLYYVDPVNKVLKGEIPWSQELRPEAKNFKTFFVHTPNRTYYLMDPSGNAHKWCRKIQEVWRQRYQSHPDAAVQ
# NCI 60 cell line panel = test: NCI 60-cell line inhibition, range over panel; assay type: cell-based; conditions: Homo sapiens; for GI50: read-out: GI50, range over cell lines; for IC50: read-out: IC50, range over cell lines
# UACC-257 = test: NCI 60-cell line screen; assay type: cell-based, human; conditions: for GI50 / IC50 / CC50: Homo sapiens; for GI50 / IC50: UACC-257; for CC50: UACC-257, read-out: LC50; for TGI: UACC-257, melanoma
# How it was run: as §1
# MCF-7 = test: NCI 60-cell line screen; assay type: cell-based, human; conditions: for GI50 / IC50 / CC50: Homo sapiens; for GI50 / IC50: MCF7; for CC50: MCF7, read-out: LC50; for TGI: MCF-7, breast cancer
# CDK1/cyclin B = CDK1/cyclin B (Homo sapiens, UniProt P06493); test: Kinase selectivity for OMS14; assay type: biochemical
# CDK1/cyclin B, sequence (P06493 whole entry): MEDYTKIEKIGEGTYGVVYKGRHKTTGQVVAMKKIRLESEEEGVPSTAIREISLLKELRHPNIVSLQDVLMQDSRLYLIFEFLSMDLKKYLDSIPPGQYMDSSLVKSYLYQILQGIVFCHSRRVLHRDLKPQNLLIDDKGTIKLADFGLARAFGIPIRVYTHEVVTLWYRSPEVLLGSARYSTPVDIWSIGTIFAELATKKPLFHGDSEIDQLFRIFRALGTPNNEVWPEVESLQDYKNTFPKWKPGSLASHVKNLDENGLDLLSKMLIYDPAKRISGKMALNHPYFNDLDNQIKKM
# CDK1/cyclin B, sequence (P14635 whole entry, further chain): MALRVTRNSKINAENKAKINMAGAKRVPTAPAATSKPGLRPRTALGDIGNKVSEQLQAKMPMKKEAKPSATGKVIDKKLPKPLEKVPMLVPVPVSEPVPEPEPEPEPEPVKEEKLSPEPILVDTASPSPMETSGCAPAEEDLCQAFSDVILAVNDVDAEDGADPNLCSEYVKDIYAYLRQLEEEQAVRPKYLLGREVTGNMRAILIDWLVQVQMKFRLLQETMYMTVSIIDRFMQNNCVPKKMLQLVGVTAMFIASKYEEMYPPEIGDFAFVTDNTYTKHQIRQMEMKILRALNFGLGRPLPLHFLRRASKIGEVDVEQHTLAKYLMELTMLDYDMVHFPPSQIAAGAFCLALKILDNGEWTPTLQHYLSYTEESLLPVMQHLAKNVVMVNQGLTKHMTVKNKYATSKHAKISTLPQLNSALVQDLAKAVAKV
# BT-549 = test: NCI 60-cell line screen; assay type: cell-based, human; conditions: for TGI: BT-549, breast cancer; for GI50 / IC50 / CC50: Homo sapiens; for GI50 / IC50: BT-549; for CC50: BT-549, read-out: LC50
# PC-3 = test: NCI 60-cell line screen; assay type: cell-based, human; conditions: for GI50 / IC50 / CC50: Homo sapiens; for GI50 / IC50: PC-3; for CC50: PC-3, read-out: LC50; for TGI: PC-3, prostate cancer
# How it was run: as §1
# AKT3 (PKB γ) = AKT3 (PKB γ) (Homo sapiens, UniProt Q9Y243); test: Kinase selectivity for OMS14; assay type: biochemical
# AKT3 (PKB γ), sequence (Q9Y243 whole entry): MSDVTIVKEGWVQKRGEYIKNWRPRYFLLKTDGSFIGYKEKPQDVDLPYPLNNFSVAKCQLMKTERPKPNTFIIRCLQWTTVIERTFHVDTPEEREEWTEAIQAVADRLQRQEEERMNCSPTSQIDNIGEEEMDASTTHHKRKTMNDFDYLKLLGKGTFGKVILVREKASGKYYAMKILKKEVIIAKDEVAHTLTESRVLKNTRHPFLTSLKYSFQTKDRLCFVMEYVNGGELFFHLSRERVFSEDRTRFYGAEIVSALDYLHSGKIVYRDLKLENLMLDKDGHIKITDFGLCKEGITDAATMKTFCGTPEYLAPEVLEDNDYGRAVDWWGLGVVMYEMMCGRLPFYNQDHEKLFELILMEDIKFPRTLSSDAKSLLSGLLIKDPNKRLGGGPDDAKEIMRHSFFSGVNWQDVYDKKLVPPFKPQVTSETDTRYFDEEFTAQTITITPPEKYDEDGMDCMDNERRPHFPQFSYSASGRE
# HT29 = test: NCI 60-cell line screen; assay type: cell-based, human; conditions: for TGI: HT29, colon cancer; for GI50 / IC50 / CC50: Homo sapiens; for GI50 / IC50: HT-29; for CC50: HT-29, read-out: LC50
# A549/ATCC = test: NCI 60-cell line screen; assay type: cell-based, human; conditions: for TGI: A549/ATCC, non-small cell lung cancer; for GI50 / IC50 / CC50: Homo sapiens; for GI50 / IC50: A549; for CC50: A549, read-out: LC50
# [1] = test system: MCF-7 and A549 cancer cell lines; test: MTT assay, range over both cell lines; assay type: cell-based; conditions: read-out: IC50 values, range
# How it was run: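 A549 in DMEM and MCF-7 in RPMI, each with 10% heat-inactivated FBS, 1% penicillin/streptomycin and 2 mmol/L glutamine at 37 °C, 5% CO2. Seeded at 2000 (A549) or 10,000 (MCF-7) cells/well and attached 24 h. Then 72 h with test compound at varying concentrations. MTT (5 mg/mL stock) added for 4 h at 37 °C, formazan dissolved in DMSO, absorbance read at 450/540 nm. Triplicates in three separate experiments.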
# IGROV1 = test: NCI 60-cell line screen; assay type: cell-based, human; conditions: for GI50 / IC50 / CC50: Homo sapiens; for GI50 / IC50: IGROV-1; for CC50: IGROV-1, read-out: LC50; for TGI: IGROV1, ovarian cancer
# SW-620 = test: NCI 60-cell line screen; assay type: cell-based, human; conditions: for GI50 / IC50 / CC50: Homo sapiens; for GI50 / IC50: SW-620; for CC50: SW-620, read-out: LC50; for TGI: SW-620, colon cancer
# How it was run: as §1
# MALME-3M = test: NCI 60-cell line screen; assay type: cell-based, human; conditions: for GI50 / IC50 / CC50: Homo sapiens, Malme-3M; for CC50: read-out: LC50; for TGI: MALME-3M, melanoma
# COLO 205 = test: NCI 60-cell line screen; assay type: cell-based, human; conditions: for TGI: COLO 205, colon cancer; for GI50 / IC50 / CC50: Homo sapiens; for GI50 / IC50: COLO 205; for CC50: COLO 205, read-out: LC50
# [2] = read-out: % of inhibition (mean)
# [3] = read-out: % of inhibition, point 1
# [4] = read-out: % of inhibition, point 2
smiles,measurement,setting,value
"O=C(CN1CCN(CC(=O)Nc2nc3ccccc3s2)CC1)Nc1ccc([N+](=O)[O-])cc1 [OMS14, N-(benzo[d]thiazol-2-yl)-2-(4-(2-((4-nitrophenyl)amino)-2-oxoethyl)piperazin-1-yl)acetamide]",TGI,HS 578T,8.5 µM
same,GI50,HS 578T,2.4 µM
same,IC50,HS 578T,8.9 µM
same,CC50,HS 578T,> 100 µM
same,GI50,NCI-H23,1.6 µM
same,IC50,NCI-H23,3.2 µM
same,CC50,NCI-H23,8.9 µM
same,TGI,NCI-H23,3.8 µM
same,GI50,SK-MEL-2,1.8 µM
same,IC50,SK-MEL-2,3.5 µM
same,CC50,SK-MEL-2,6.9 µM
same,TGI,SK-MEL-2,3.5 µM
same,TGI,DU-145,7.9 µM
same,GI50,DU-145,2.2 µM
same,IC50,DU-145,3.5 µM
same,CC50,DU-145,38.9 µM
same,GI50,MDA-MB-468,1.5 µM
same,IC50,MDA-MB-468,3.2 µM
same,CC50,MDA-MB-468,7.1 µM
same,TGI,MDA-MB-468,3.2 µM
same,inhibition at 100 µM,PDK1 Direct; [2],-7%
same,inhibition at 100 µM,PDK1 Direct; [3],-6%
same,inhibition at 100 µM,PDK1 Direct; [4],-8%
same,GI50,NCI 60 cell line panel,0.66 to 3.02 µM
same,IC50,NCI 60 cell line panel,0.81 to 9.1 µM
same,GI50,UACC-257,2.1 µM
same,IC50,UACC-257,4.2 µM
same,CC50,UACC-257,11.7 µM
same,TGI,UACC-257,4.7 µM
same,GI50,MCF-7,2.8 µM
same,IC50,MCF-7,4.1 µM
same,CC50,MCF-7,61.7 µM
same,TGI,MCF-7,7.8 µM
same,inhibition at 100 µM,CDK1/cyclin B; [2],24%
same,inhibition at 100 µM,CDK1/cyclin B; [3],23%
same,inhibition at 100 µM,CDK1/cyclin B; [4],25%
same,TGI,BT-549,9.8 µM
same,GI50,BT-549,3 µM
same,IC50,BT-549,7.8 µM
same,CC50,BT-549,36.3 µM
same,GI50,PC-3,3 µM
same,IC50,PC-3,4.4 µM
same,CC50,PC-3,> 100 µM
same,TGI,PC-3,20.9 µM
same,inhibition at 100 µM,AKT3 (PKB γ); [2],28%
same,inhibition at 100 µM,AKT3 (PKB γ); [3],27%
same,inhibition at 100 µM,AKT3 (PKB γ); [4],29%
same,TGI,HT29,3.6 µM
same,GI50,HT29,1.3 µM
same,IC50,HT29,2.1 µM
same,CC50,HT29,10.2 µM
same,TGI,A549/ATCC,4.6 µM
same,GI50,A549/ATCC,1.9 µM
same,IC50,A549/ATCC,3.2 µM
same,CC50,A549/ATCC,> 100 µM
same,IC50,[1],22.1 to 61 µM
same,GI50,IGROV1,1.9 µM
same,IC50,IGROV1,3.3 µM
same,CC50,IGROV1,47.9 µM
same,TGI,IGROV1,4.6 µM
same,GI50,SW-620,0.8 µM
same,IC50,SW-620,1.1 µM
same,CC50,SW-620,87.1 µM
same,TGI,SW-620,5.9 µM
same,GI50,MALME-3M,3 µM
same,IC50,MALME-3M,6.6 µM
same,CC50,MALME-3M,35.5 µM
same,TGI,MALME-3M,9.3 µM
same,TGI,COLO 205,2.2 µM
same,GI50,COLO 205,1 µM
same,IC50,COLO 205,1.7 µM
same,CC50,COLO 205,5 µM
"O=C(CNc1ccc([N+](=O)[O-])cc1)Nc1nc2ccccc2s1 [OMS5, N-(1,3-benzothiazol-2-yl)-2-(4-nitroanilino)acetamide]",TGI,HS 578T,5.6 µM
same,GI50,HS 578T,1.6 µM
same,IC50,HS 578T,5.9 µM
same,CC50,HS 578T,93.3 µM
same,GI50,NCI-H23,1 µM
same,IC50,NCI-H23,2.1 µM
same,CC50,NCI-H23,7.8 µM
same,TGI,NCI-H23,2.8 µM
same,GI50,SK-MEL-2,1.3 µM
same,IC50,SK-MEL-2,3 µM
same,CC50,SK-MEL-2,6.3 µM
same,TGI,SK-MEL-2,2.8 µM
same,TGI,DU-145,12 µM
same,GI50,DU-145,0.8 µM
same,IC50,DU-145,1.8 µM
same,CC50,DU-145,52.5 µM
same,GI50,MDA-MB-468,0.4 µM
same,IC50,MDA-MB-468,1.8 µM
same,CC50,MDA-MB-468,5.3 µM
same,TGI,MDA-MB-468,1.8 µM
same,GI50,NCI 60 cell line panel,0.36 to 2.3 µM
same,IC50,NCI 60 cell line panel,0.44 to 12 µM
same,GI50,UACC-257,1.3 µM
same,IC50,UACC-257,2.5 µM
same,CC50,UACC-257,6.3 µM
same,TGI,UACC-257,2.8 µM
same,GI50,MCF-7,0.4 µM
same,IC50,MCF-7,0.5 µM
same,CC50,MCF-7,74.1 µM
same,TGI,MCF-7,10 µM
same,TGI,BT-549,6.5 µM
same,GI50,BT-549,2 µM
same,IC50,BT-549,5.4 µM
same,CC50,BT-549,27.5 µM
same,GI50,PC-3,1.6 µM
same,IC50,PC-3,2.8 µM
same,CC50,PC-3,> 100 µM
same,TGI,PC-3,45 µM
same,TGI,HT29,2.1 µM
same,GI50,HT29,0.5 µM
same,IC50,HT29,0.7 µM
same,CC50,HT29,8.1 µM
same,TGI,A549/ATCC,28 µM
same,GI50,A549/ATCC,0.8 µM
same,IC50,A549/ATCC,1.5 µM
same,CC50,A549/ATCC,> 100 µM
same,IC50,[1],22.1 to 61 µM
same,GI50,IGROV1,0.8 µM
same,IC50,IGROV1,1.8 µM
same,CC50,IGROV1,> 100 µM
same,TGI,IGROV1,12 µM
same,GI50,SW-620,0.5 µM
same,IC50,SW-620,0.7 µM
same,CC50,SW-620,43.7 µM
same,TGI,SW-620,7.2 µM
same,GI50,MALME-3M,1.1 µM
same,IC50,MALME-3M,2.1 µM
same,CC50,MALME-3M,5 µM
same,TGI,MALME-3M,2.3 µM
same,TGI,COLO 205,1.5 µM
same,GI50,COLO 205,0.4 µM
same,IC50,COLO 205,0.7 µM
same,CC50,COLO 205,4.7 µM
